Source: PMC3075368 (Journal of molecular and cellular cardiology, 2011)
Read-outs that look alike come from different tables or passages of the source. Bridge positions count the residues as written; N and C are the ends. Ends that are not written are not given here.

Key:
[1] = tested on: heart function in rats after ischemia/reperfusion injury; details: rat, in vivo
alpha-B crystalline = biological target: T1, alpha-B crystalline (Homo sapiens, UniProt P02511); test: Surface Plasmon Resonance assay; assay type: binding; details: biotinylated peptide on streptavidin coated chips, Biacore 2000
T1 sequence (P02511 1-175): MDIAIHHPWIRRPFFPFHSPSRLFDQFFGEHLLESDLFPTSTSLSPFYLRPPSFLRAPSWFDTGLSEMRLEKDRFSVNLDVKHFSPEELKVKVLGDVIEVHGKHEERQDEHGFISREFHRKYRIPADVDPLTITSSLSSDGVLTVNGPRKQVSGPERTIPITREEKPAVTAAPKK

[2] = tested on: heart function in rats after ischemia/reperfusion injury
ischemic left ventricle = test: Western analysis of post-ischemic cardiac tissue with anti-mCherry antibody; assay type: in vivo, mouse; details: versus negative controls
Method in brief: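 Mice had 15 min ischemia then 5 min reperfusion. Recombinant Sumo-mCherry–test peptide (Ni-NTA plus size-exclusion purified; 10 mg/mL PBS stock) was given 1 mg i.v. Controls were unconjugated Sumo-mCherry, linear or scrambled peptide fusions, and PBS. After 5 min circulation, ischemic LV, non-ischemic LV and RV were snap frozen, RIPA-homogenized, sonicated and centrifuged, then blotted with rabbit anti-RFP. Three blinded sets, 5 mice each.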

[3] = echocardiography, 24 hours after administration, n=4, mean ± SEM
[4] = hemodynamic measurement, 24 hours after administration, n=4, mean ± SEM

## CSKTALSMC (disulfide 1-9 (inferred)) [scrambled peptide]
[1]
  % Fractional shortening: 43.20±3.22%
  Anterior wall thickness: 2.08±0.08 mm
  Cardiac index: 20.96±4.48 ml/min per 100 g
  Cardiac output: 44530 ± 7633 µL/min
  Ejection fraction: 27.89±3.01%
  End-diastolic dimension: 5.16±0.23 mm
  End-diastolic pressure: 3.08±0.22 mmHg
  End-diastolic volume: 362.72 ± 14.82 µL
  End-systolic dimension: 2.93±0.18 mm
  End-systolic pressure: 120.1±3.48 mmHg
  End-systolic volume: 260.91 ± 10.99 µL
  Heart rate: 430.75±20.59 beats/min
  LVM/BW: 2.94±0.32
  Left ventricle mass: 646 ± 55.48 g
  Posterior wall thickness: 1.83±0.06 mm
  Stroke volume: 101.81 ± 13.74 µL

## CSTSMLKAC (disulfide 1-9 (inferred))
alpha-B crystalline
  interaction with alpha-B crystalline: a significant interaction between CSTSMLKAC and alpha-B crystalline was not demonstrated
[2]; 24 hours after administration, n=4, mean ± SEM
  Body weight: 260.25 ± 13.14 g
[2]; 24 hours after systemic administration, versus scrambled peptide and PBS, n=4 each
  impairment in LV contractile function: did not induce any significant impairment
[2]; [3]
  % Fractional shortening: 54.05±6.72%
  Anterior wall thickness: 2.00±0.04 mm
  End-diastolic dimension: 5.33±0.36 mm
  End-systolic dimension: 2.49±0.51 mm
  Posterior wall thickness: 1.73±0.10 mm
[2]; [4]
  Cardiac index: 19.87±2.54 ml/min per 100 g
  Cardiac output: 51430 ± 6708 µL/min
  Ejection fraction: 28.44±2.09%
  End-diastolic pressure: 3.96±0.67 mmHg
  End-diastolic volume: 393.56 ± 25.62 µL
  End-systolic pressure: 119±3.16 mmHg
  End-systolic volume: 280.76 ± 15.91 µL
  Stroke volume: 112.82 ± 13.61 µL

## Sumo-mCherry-CSTSMLKAC
Ischemic left ventricle
  homing of the protein to post-ischemic cardiac tissue: clear homing
